From ChEMBL document CHEMBL3124872, “Discovery and early development of TMC647055, a non-nucleoside inhibitor of the hepatitis C virus NS5B polymerase” (J Med Chem, 2014)
Active and inactive are the calls of the source. The rule behind the calls is not given here.

Assays:
[1] = Binding affinity to His6-tagged Hepatitis C virus Con 1b NS5B delta21 RNA dependent RNA polymerase expressed in Escherichia coli Rosetta 2 (DE3) by surface plasmon resonance analysis; set-up: species or system Hepatitis C virus (isolate Con1)
Method in brief: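 Surface plasmon resonance binding to NS5B polymerase of the stated genotype; association and dissociation rate constants measured, from which Kd and residence half-life were derived; median Kd reported.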

[2] = Cytotoxicity against human HuH7 cells; type: cell-based, Huh-7
[3] = Cytotoxicity against human MT4 cells; type: cell-based
[4] = system: Hepatitis C virus; experiment: Antiviral activity against Hepatitis C virus genotype 1b infected in human HuH7 cells after 72 hrs by luciferase reporter gene assay in presence of 40% human plasma relative to control; type: functional, Hepacivirus hominis, Huh-7
[5] = system: Hepatitis C virus; experiment: Antiviral activity against Hepatitis C virus genotype 1b infected in human HuH7 cells after 72 hrs by luciferase reporter gene assay; type: functional, organism-based, Hepacivirus hominis; conditions: Huh-7, 72 h
[6] = Drug uptake in Sprague-Dawley rat liver at 10 mg/kg, po after 7 hrs; type: ADME, organism-based; set-up: dose 10 mg/kg, route oral; conditions: read-out: Drug uptake
[7] = Oral bioavailability in Sprague-Dawley rat at 10 mg/kg; type: ADME, organism-based; conditions: in vivo
[8] = Drug metabolism in human liver microsomes at 5 uM after 15 mins; type: ADME; conditions: read-out: Drug metabolism
Method in brief: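 Stability in human liver microsomes: test compound at 5 μM, incubated 15 min; reported as percentage of compound metabolized.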

[9] = Drug metabolism in rat liver microsomes after 15 mins; type: ADME; conditions: read-out: Drug metabolism
[10] = Plasma clearance in Sprague-Dawley rat at 2 mg/kg, iv and 10 mg/kg, po; type: ADME, organism-based
[11] = Ratio of drug level in liver to plasma in Sprague-Dawley rat at 10 mg/kg, po after 7 hrs; type: ADME, organism-based; set-up: dose 10 mg/kg, route oral
[12] = system: Hepatitis C virus; experiment: Antiviral activity against Hepatitis C virus genotype 1b infected in human HuH7 assessed as rebound of replicon RNA at 0.25 uM preincubated for 2 weeks followed by 3 week rebound phase by RT-PCR analysis; type: functional, organism-based; conditions: Hepacivirus hominis, Huh-7
Method in brief: (§1)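 Huh7-Luc replicon cells incubated 14 days with compound alone or in combination, followed by a 3-week rebound phase without inhibitor; replicon RNA followed for clearance and rebound.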

[13] = system: Hepatitis C virus; experiment: Antiviral activity against Hepatitis C virus genotype 1b infected in human assessed as reduction in plasma HCV RNA level administered for 10 days measured on day 11; type: functional, organism-based; conditions: Hepacivirus hominis
Method in brief: (§2)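 HCV genotype 1a- and 1b-infected patients received oral 1000 mg b.i.d. together with an NS3/4A protease inhibitor at 150 mg q.d. for 10 days. The read-out was the median decrease in plasma HCV RNA (log10 IU/mL) at day 11.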

[14] = system: Hepatitis C virus; experiment: Antiviral activity against Hepatitis C virus genotype 1b infected in human HuH7 assessed as suppression of formation of resistant colonies at 0.2 uM preincubated for 2 weeks followed by 3 week rebound phase by RT-PCR analysis; type: functional, organism-based; conditions: Hepacivirus hominis, Huh-7
Method in brief: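 Colony formation test in Huh7-Luc replicon cells incubated for 2−3 weeks with inhibitor alone (0.20 μM), scored for formation of resistant colonies.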

[15] = system: Hepatitis C virus; experiment: Antiviral activity against Hepatitis C virus genotype 1b infected in human HuH7 assessed as clearance of replicon cells at 0.25 uM preincubated for 2 weeks followed by 3 week rebound phase by RT-PCR analysis; type: functional, organism-based; conditions: Hepacivirus hominis, Huh-7; method in brief: as §1
[16] = system: Hepatitis C virus; experiment: Antiviral activity against Hepatitis C virus genotype 1a infected in human assessed as reduction in plasma HCV RNA level administered for 10 days measured on day 11; type: functional, organism-based; conditions: Hepacivirus hominis, subtype 1a; method in brief: as §2

| Compound | Kd [1] | CC50 [2] | CC50 [3] | fold change (FC) [4] | further results |
| --- | --- | --- | --- | --- | --- |
| COc1ccc2c(c1)C=C1Cn3c-2c(C2CCCCC2)c2ccc(cc23)C(=O)NS(=O)(=O)N(C)CCCCCCN(C)C1=O | 0.0008 µM | > 25 µM | > 25 µM | 10 |  |
| COc1ccc2c(c1)C=C1Cn3c-2c(C2CCCCC2)c2ccc(cc23)C(=O)NS(=O)(=O)N(C)CCCCN(C)C1=O |  | > 25 µM | > 25 µM |  | EC50 [5]: 0.075 µM |
| COc1ccc2c(c1)C=C1Cn3c-2c(C2CCCCC2)c2ccc(cc23)C(=O)NS(=O)(=O)N(C)CCCN(C)C1=O | 0.007 µM | > 25 µM | > 25 µM | 10 |  |
| COc1ccc2c(c1)C=C1Cn3c-2c(C2CCCCC2)c2ccc(cc23)C(=O)NS(=O)(=O)N(C)CCCCCNC1=O | 0.0009 µM | > 25 µM | > 25 µM | 10 | concentration at 7 h [6]: 6320 ng/g |
| COc1ccc2c(c1)C=C1Cn3c-2c(C2CCCCC2)c2ccc(cc23)C(=O)NS(=O)(=O)N(C)CCN(C)CCNC1=O |  | > 25 µM | > 25 µM | 10 |  |
| COc1ccc2c(c1)C=C1Cn3c-2c(C2CCCCC2)c2ccc(cc23)C(=O)NS(=O)(=O)N2CCN(CCNC1=O)CC2 | 0.025 µM | > 25 µM | > 25 µM | 10 |  |
| CN1CCOCCN(C)S(=O)(=O)NC(=O)c2ccc3c(C4CCCCC4)c4n(c3c2)CC(=Cc2cc(Cl)ccc2-4)C1=O | 0.0015 µM | > 25 µM | > 25 µM | 10 |  |
| CN1CCOCCN(C)S(=O)(=O)NC(=O)c2ccc3c(C4CCCCC4)c4n(c3c2)CC(=Cc2cc(F)ccc2-4)C1=O |  | > 25 µM | > 25 µM | 10 | concentration at 7 h [6]: 6560 ng/g |
| COc1ccc2c(c1)C=C1Cn3c-2c(C2CCCCC2)c2ccc(cc23)C(=O)NS(=O)(=O)N(C)CCCCNC1=O | 0.0071 µM | > 25 µM | > 25 µM | 10 |  |
| COc1ccc2c(c1)C=C1Cn3c-2c(C2CCCCC2)c2ccc(cc23)C(=O)NS(=O)(=O)NCCCCN(C)C1=O | 0.015 µM | > 25 µM | > 25 µM | 10 |  |
| COc1ccc2c(c1)C=C1Cn3c-2c(C2CCCCC2)c2ccc(cc23)C(=O)NS(=O)(=O)N(C)CCN2CCN(CC2)C1=O |  | > 25 µM | > 25 µM | 10 | concentration at 7 h [6]: 299 ng/g |
| COc1ccc2c(c1)C[C@@H]1Cn3c-2c(C2CCCCC2)c2ccc(cc23)C(=O)NS(=O)(=O)N(C)CCOCCN(C)C1=O |  | > 25 µM | > 25 µM | 10 | concentration at 7 h [6]: 898 ng/g |
| COc1ccc2c(c1)C[C@H]1Cn3c-2c(C2CCCCC2)c2ccc(cc23)C(=O)NS(=O)(=O)N(C)CCOCCN(C)C1=O |  | > 25 µM | > 25 µM | 10 |  |
| COc1ccc2c(c1)[C@@H]1C[C@]13Cn1c-2c(C2CCCCC2)c2ccc(cc21)C(=O)NS(=O)(=O)N(C)CCOCCN(C)C3=O |  | > 25 µM | > 25 µM | 10 | concentration at 7 h [6]: 3200 ng/g; bioavailability [7]: 51%; metabolised at 0.25 h, 5 µM [8]: 95%; metabolised at 0.25 h [9]: 70%; clearance [10]: 86.7 mL/min/kg; EC50 [5]: 0.04 µM; Kp at 7 h [11]: 38 |
| COc1ccc2c(c1)C=C1CN(C)CCCCN(C)S(=O)(=O)NC(=O)c3ccc4c(C5CCCCC5)c-2n(c4c3)C1 |  | > 25 µM | > 25 µM | 10 | EC50 [5]: 2.34 µM |
| COc1ccc2c(c1)[C@H]1C[C@@]13Cn1c-2c(C2CCCCC2)c2ccc(cc21)C(=O)NS(=O)(=O)N(C)CCOCCN(C)C3=O |  | > 25 µM | > 25 µM | 10 | EC50 [5]: 0.8 µM |
| COc1ccc2c(O[C@@H]3C[C@H]4C(=O)N[C@]5(C(=O)NS(=O)(=O)C6CC6)C[C@H]5/C=C\CCCCN(C)C(=O)[C@@H]4C3)cc(-c3nc(C(C)C)cs3)nc2c1C |  |  |  |  | Activity [12]: inactive; Activity [13]: Active; Activity [14]: inactive; Activity [15]: inactive; Activity [16]: Active |
